A selection: hits, their analogues and other compounds. The true share with any hit is near 1.8%.
eIF4H inh = human eIF4H binding inhibitors, primary screen, translation initiation inhibitor project, biochemical, uHTS, fluorescence polarization. Eukaryotic translation initiation factor 4H (Homo sapiens), Q15056. eIF4H fluorescence polarization binding assay. inhibition, % at 35 µM. 290,000 compounds, 0.94% hits;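 also: calls also rest on retests at 20 µM and on dose response follow-up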
MLLE-PAM2 inh = inhibitors of PABP1 MLLE–PAM2 peptide binding, primary screen, biochemical, fluorescence polarization, FITC-PAM2, GST-MLLE; Polyadenylate-binding protein 1 (Homo sapiens), P11940; inhibition, % at 20 µM; 360,000 compounds, 0.36% hits; in the data active = inhibition above about 35%, passing the limit was not always enough;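 also: plate controls were DMSO wells with GST-MLLE for no effect and wells lacking GST-MLLE protein for full effect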
UBC9 SUMO inh = inhibitors of in vitro SUMOylation cascade, primary screen, biochemical, HTRF, uHTS; SUMO-conjugating enzyme UBC9 (Homo sapiens), P63279; HTRF SUMOylation assay, SAE1/SAE2 + UBC9; inhibition, % at 35 µM; 290,000 compounds, 0.36% hits; in the data active = inhibition above about 50%, passing the limit was not always enough; inconclusive = no clear call, values can overlap the other calls
Target sequence (P63279 whole entry, looked up): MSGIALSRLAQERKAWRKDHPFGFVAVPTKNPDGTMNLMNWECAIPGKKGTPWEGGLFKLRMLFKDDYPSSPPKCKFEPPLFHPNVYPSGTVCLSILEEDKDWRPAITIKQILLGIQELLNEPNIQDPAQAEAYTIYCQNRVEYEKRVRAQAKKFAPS
HCV core dimer = inhibitors of HCV core protein dimerization, primary screen, biochemical, TR-FRET, high-throughput; TR-FRET GST/Flag-core106 dimerization, 1536-well; inhibition, % at 5 µM; 300,000 compounds, 0.33% hits; AID 1899, 2009;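 active = inhibition above the mean of all tested compounds plus 3 SD, set per screening campaign, cut at about 45% in these data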
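System: GST/Flag-tagged HCV core106 proteins. Incubation: compound-protein-antibody incubation 4 h at 22.5 °C. Technique: HTRF with 340 nm excitation, 617/671 nm emission. Medium: KF-containing HEPES buffer, pH 7.45, DTT, CHAPS, BSA. Read-out: inhibition (%) from 671 over 617 nm ratio. Also added: Eu(K)-anti-GST 90 ng/mL plus XL665-anti-Flag 1 µg/mL.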
eIF4E-4G inh = eIF4E–eIF4G protein interaction inhibitors, primary screen, biochemical, uHTS, TR-FRET, eIF4GI fragment. Eukaryotic translation initiation factor 4E (Mus musculus) + Eukaryotic translation …. TR-FRET eIF4E-eIF4GI(517-606) binding, 2 h. inhibition, % at 21.7 µM. 220,000 compounds, 0.37% hits;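 active = inhibition above about 30%, limit read from the data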;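 also: 0% = full FRET control wells and 100% = background wells lacking eIF4GI fragment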
PABP FP inh = PABP poly(A) RNA binding inhibitors, primary screen, biochemical, fluorescence polarization, uHTS. Polyadenylate-binding protein 1 (Homo sapiens), P11940. AID 2014, 2009. 290,000 compounds, 1% hits. calls only at 35 µM;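 also: calls also rest on retests at 20 µM and on dose response follow-up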
* marks the source's active call; other numbers are inactive results; i = inactive; ? = inconclusive; . = no result shown; + = active, no number; [ ] = another dose, or the depositor's remark. Unless noted, no rule for the calls is given here.

SMILES | eIF4H inh | MLLE-PAM2 inh | UBC9 SUMO inh | HCV core dimer | eIF4E-4G inh | PABP FP inh
COc1ccc(CC(=O)Nc2ccc3c(c2)OC2(CCCC2)O3)c(OC)c1 | . | -16 | . | . | . | .
COC(=O)c1cc(COc2ccc3c(c2)oc(=O)c2ccccc23)c(C)o1 | 9 | 5 | 2 | 51* | -26 | i
O=C(COc1ccccc1Cl)c1ccc[nH]1 | ? | 8 | 46 | 67* | 33* | i
Cc1ccc(-c2nc3cc(N)ccc3o2)cc1 | -10 | -2 | 52* | 0 | -5 | i
CCc1c(O)cc(=O)n(-c2ccccc2)c1-c1ccccc1 | 21 | -10 | 32 | 55* | 4 | i
CC(C)(C)c1ccc(S(=O)(=O)NNC(=O)c2cc3ccccc3[nH]2)cc1 | 12 | 3 | 20 | 6 | . | i
CCCN1C(=O)SC(CC(=O)Nc2ccc(C)cc2)C1=O (stereo not drawn) | -4 | 45* | 1 | -8 | -1 | i
Cc1cc(Cl)ccc1OCC(=O)OCC(=O)c1c(N)n(C)c(=O)n(C)c1=O | . | -2 | . | . | . | .
Cn1c(=O)c([N+](=O)[O-])c(N2CCN(Cc3ccc4c(c3)OCO4)CC2)c2ccccc21 | 19 | 8 | 27 | 4 | -3 | i
O=C1C(=Cc2ccc(F)cc2)Cc2ccccc21 | . | -1 | . | . | . | .
CCC(C(=O)NC1CCCC1)n1c2ccccc2c2nc(=O)cc(C)n21 (stereo not drawn) | . | 5 | . | . | . | .
COc1ccc(NC(=O)Cn2cc(S(=O)(=O)Cc3ccccc3)c3ccccc32)c(OC)c1 | 12 | -4 | -11 | 52* | 0 | i
O=C(CBr)N1CCc2ccccc2C(c2ccccc2)C1 (stereo not drawn) | 84* | -126 | 16 | -3 | 3 | i
O=C(Cn1nc(-c2ccc(Cl)cc2)c2ccccc2c1=O)NN1CCOCC1 | -1 | 18 | 2 | -1 | 1 | i
O=C(CSc1nnc(CNc2ccccc2)o1)N1CCc2ccccc21 | -4 | 5 | 6 | 3 | 36* | i
CCc1ccc(NC(=O)C(CC)Sc2nc3cc4c(cc3c(=O)n2Cc2ccco2)OCO4)cc1 (stereo not drawn) | -3 | -9 | 54* | 8 | -34 | i
COC(=O)c1sc(NC(=O)c2cccc([N+](=O)[O-])c2)c(C(N)=O)c1C | 1 | 32 | -8 | -3 | 3 | i
C[C@]12CCC[C@H](O1)c1c(cc3c(c1O)C(=O)c1c(O)cc(O)cc1C3=O)O2 | . | -99 | . | -2 | . | .
CCN(C(=O)COC(=O)c1cccc(S(=O)(=O)N(C)C)c1)c1c(N)n(Cc2ccccc2)c(=O)[nH]c1=O | . | 4 | . | . | . | .
CCCN1C(=O)C2(C(C(=O)c3ccc(C)o3)=C(O)C(=O)N2CCCOC)c2ccccc21 (stereo not drawn) | 2 | -2 | 10 | 0 | 96* | i
Cc1cccc(C)c1NC(=O)CN(C)C(=O)CC1CC2CCC1C2 (stereo not drawn) | . | -30 | . | . | . | .
COc1ccc(NC(=S)NC(NC(=O)c2ccc(Cl)cc2Cl)C(Cl)(Cl)Cl)c([N+](=O)[O-])c1 (stereo not drawn) | -11 | 36* | -11 | 17 | -15 | i
O=C(Cc1coc2cc3c(cc12)CCC3)OCc1cc(=O)n2c(n1)sc1ccccc12 | 51 | -11 | -6 | 57* | 7 | i
COc1ccc(SC[C@H](C)CN2CC[C@H](C(C)(C)C)CCC2=O)cc1 | . | 40* | . | . | . | .
Clc1ccc(-c2nc3ccc(Br)cn3c2Cc2ccsc2)cc1 | . | -32 | . | . | . | .
SMILES | eIF4H inh | MLLE-PAM2 inh | UBC9 SUMO inh | HCV core dimer | eIF4E-4G inh | PABP FP inh
Cc1ccc(S(=O)(=O)N2CCN(C(=O)c3ccc4nc[nH]c4c3)CC2)cc1 | . | 0 | . | 7 | . | .
COc1ccc(CCNC(=O)CSc2ccc(-c3ccco3)nn2)cc1OC | 4 | 9 | 20 | -1 | 1 | i
Cc1cc(SCC(=O)c2ccccc2)nc(C)n1 | 0 | 25 | 12 | -1 | 2 | i
Cc1ccccc1-n1c(=O)cc(N2CCc3ccccc3C2)[nH]c1=O | 79* | 22 | 1 | -3 | 1 | +
CC(C)c1ccc(NC(=O)C2Cc3c(-c4ccco4)ccnc3O2)cc1 (stereo not drawn) | . | -5 | . | . | . | .
CN1OC[C@@H]2CN(Cc3ccc(Cl)cc3)[C@H](c3ccc(-n4ccnc4)cc3)C[C@@H]21 | . | 0 | . | . | . | .
O=C(O)c1ccc(CS(=O)(=O)c2c(Cl)cccc2Cl)o1 | 2 | -4 | 22 | 2 | . | i
CC(=O)Nc1ccc(S(=O)(=O)NNC(=O)COc2cccc(C)c2)cc1 | -6 | 31 | -7 | -5 | 33*[fluorescence artefact?] | i
COc1ccc(CC(=O)Nc2ccc(-c3nnc(-c4ccccc4)o3)cc2)cc1OC | -48 | -20 | 6 | 83* | 33* | i
Cc1[nH]c2c(C)cccc2c1CCNC(=O)c1ccc2c(c1[N+](=O)[O-])C(=O)c1ccccc1C2=O | 9 | -9 | 28 | 60* | 1 | i
Cc1ccc(C)c(S(=O)(=O)Nc2cc(SCC(=O)O)c(O)c3ccccc23)c1 | -4 | 29 | 80 | -18 | 34*[fluorescence artefact?] | i
O=c1cc(CN2CCN(c3ccccn3)CC2)nc2sccn12 | -8 | 11 | 12 | 2 | 7 | i
N#C/C(=C(/O)COC(=O)CCc1ccc(S(=O)(=O)N2CCOCC2)cc1)c1nc2ccccc2[nH]1 | 81 | -12 | 3 | 16 | -20 | +
Cc1ccc(S(=O)(=O)N[C@@H](Cc2ccccc2)C(=O)N2CCC[C@@H]2C(=O)O)cc1 | -4 | 3 | 2 | 1 | . | i
CN(C)C=Nc1ccc2nn(-c3ccccc3)nc2c1 | 7 | 0 | 60* | 2 | -8 | i
C=CCOn1c(=O)c(-c2ccccc2)[n+]([O-])c2ccccc21 | 5 | -14 | 16 | -5 | 1 | i
O=[N+]([O-])c1ccc2nc(N3CCCC3)sc2c1 | 34 | -87 | -2 | -8 | . | +
CC(C)CC(=O)Nc1ccc2oc(-c3cccnc3)nc2c1 | -1 | 9 | 53* | 0 | -20 | i
COc1ccc(N2CSC3=C(C#N)C(c4cccs4)CC(=O)N3C2)cc1 (stereo not drawn) | 15* | -41 | 34 | 2 | 47*[fluorescence artefact?] | +
CCCCn1c(=O)c(CCC(=O)OCC(=O)NC(=O)NCCC(C)C)nc2ccccc21 | + | 18 | 8 | 0 | 11 | i
Cc1cc(NC(=O)Cn2c(=O)n(Cc3ccccc3)c(=O)c3ccccc32)no1 | 2 | 7 | 52* | -4 | 0 | i
